M1 antag – M1 muscarinic receptor (rat) antagonism; P08482; CHO-M1 cells, Fluo-4 calcium, ACh EC80 antagonist mode; hits give low values; B-score at 10 µM; 3.4% of 64,000 active;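 active = calcium fluorescence response, raw or row-and-column corrected B-score, differing from the plate sample mean either way at a set confidence level, mostly lower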
Target sequence (P08482 whole entry, looked up): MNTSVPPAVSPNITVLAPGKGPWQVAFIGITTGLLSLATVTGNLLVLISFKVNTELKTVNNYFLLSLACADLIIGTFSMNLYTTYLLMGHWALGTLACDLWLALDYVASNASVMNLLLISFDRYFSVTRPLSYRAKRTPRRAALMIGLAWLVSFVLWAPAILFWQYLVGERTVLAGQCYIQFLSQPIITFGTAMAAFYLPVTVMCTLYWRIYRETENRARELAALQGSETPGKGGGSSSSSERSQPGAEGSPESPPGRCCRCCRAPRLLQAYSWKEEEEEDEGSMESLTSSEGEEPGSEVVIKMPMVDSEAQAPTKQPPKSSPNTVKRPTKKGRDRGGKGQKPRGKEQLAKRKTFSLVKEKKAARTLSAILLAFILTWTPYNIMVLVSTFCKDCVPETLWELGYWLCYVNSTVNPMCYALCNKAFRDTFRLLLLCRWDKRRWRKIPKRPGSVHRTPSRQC
RORA act – activates the human nuclear receptor RORA. P35398. CHO-K1 Gal4-RORA LBD luciferase reporter, luminescence; percent increase over mock-subtracted basal signal. activation, % at 10 µM. 1.5% of 65,000 active. AID 560;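 active = activation above the mean of all tested compounds plus 3 SD, cut at about 49% in these data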;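 note: 0% = DMSO-treated RORA cells and 100% = added signal equal to DMSO minus mock-transfected cells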
D1 allo mod – allosterically modulates the human D1 dopamine receptor; P21728; HEK293 D1, CRE-luciferase, dopamine EC30 potentiation; actives deviate in either direction; 5.9% of 58,000 active; B-score at 10 µM;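 active = luminescence count or its row- and column-corrected plate score outside the 99.7% band of the plate's sample wells, on either side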
M1 ag – activates the M1 muscarinic receptor. 3% of 64,000 active. B-score at 10 µM. CHO-M1 cells, Fluo-4 calcium fluorescence, agonist mode; hits give high values;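 active = fluorescence rise, raw or as B-score row- and column-corrected plate score, outside the 99.7% band of its plate's samples, either direction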
SF1 activator – activates the human nuclear receptor SF-1. Q13285. CHO-K1 Gal4-SF-1 LBD luciferase reporter; % increase over DMSO SF-1-specific signal. activation, % at 10 µM. 1.9% of 65,000 active;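 active = activation above the mean activation of all tested compounds plus 3 SD, cut at about 50% in these data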
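Test system: transient Gal4-SF-1 LBD reporter, CHO-K1; Amount: 4,000 CHO-K1 cells per well; Doses: 10 µM only; Timing: compound exposure 20 h at 37 °C; Signal: luciferase light emission; Read-out basis: percent activation relative to DMSO median and mock-transfected background; Control set: DMSO negative control and −SF1 background wells; Replicates: one test per compound.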
mHtt clearance – compounds clearing mutant huntingtin protein. HeLa Exon1htt(103Q)mCFP, aggregate imaging; zero = plate's median compound well. inhibition, % at 1.5 µM. 0.42% of 47,000 active. AID 853;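 active = inhibition of aggregate fluorescence above about 70%, also judged a hit by eye on the cell image, limit read from the data, passing the limit was not always enough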;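 note: cells exposed to compound for three days before fixation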
Starred values were filed as active, the others as inactive; · = no result shown. An excerpt weighted towards active compounds, which were near 11% of everything screened.

SMILES | M1 antag | RORA act | D1 allo mod | M1 ag | SF1 activator | mHtt clearance
Cc1cc(C)c2c3c(c(-c4ccccc4)n2n1)c(=O)n(C)c(=O)n3C | -0.27 | -9 | 5.6* | 0.74 | -10 | ·
O=C(OC1CCCCC1)c1ccc(NC(=O)c2ccco2)cc1 | 0.13 | 49* | -1 | 0.3 | 60* | -4
Cc1ccc2c(c1)NC(=O)C(CC(=O)NCCCN1CCCCC1)O2 (centres undefined) | -0.18 | -7 | 0.34 | 0.36 | 0 | 34
c1csc(-c2cnc3ccccc3n2)c1 | -0.073 | 95* | -0.2 | 0.12 | 50* | ·
CCCCC(=O)NC1(C(F)(F)F)C(=O)Nc2c1c(=O)n(C)c(=O)n2C (centres undefined) | 1.5* | 3 | -0.3 | -0.29 | -8 | -16
CCOC(=O)c1c(NC(=O)CSc2nnc(C)s2)sc2c1CCC(CC)C2 (centres undefined) | · | · | · | · | · | -63
COc1ccc(-c2nc(N)nc(C)c2Oc2ccccc2Br)c(O)c1 | -2.1 | 25 | 0.021 | -1.6 | 17 | ·
O=C(Nc1ccc(CN2CCOCC2)cc1)c1cc2ccccc2oc1=O | -0.91 | 38 | -5.6* | -0.88 | 32 | ·
Cc1cc(=O)[nH]c2c1c(C)nn2C1CCOC(C)(C)C1 (centres undefined) | · | · | · | · | · | -2
CN(C(=O)c1cc2n(n1)C(C(F)(F)F)CC(c1ccco1)N2)c1ccc(OC(F)(F)F)cc1 (centres undefined) | 0.72 | 18 | 0.78 | 0.44 | -7 | 2
CCC(C)n1c(SC(C)C#N)nc2ccccc2c1=O (centres undefined) | -0.91 | -2 | -4.8* | 0.064 | -2 | ·
Nc1c2c(nc3ccn(-c4ccccc4)c(=O)c13)CCCCC2 | -1.5 | 4 | -4.7* | 0.34 | -14 | -9
CCOC(=O)C1CCN(Cc2ccc(C(=O)OC)cc2)CC1 | -5.6* | -11 | -0.64 | 41* | -9 | -26
COC(=O)n1c(=O)oc2cc(S(=O)(=O)N3CCOCC3)ccc21 | · | 9 | 0.92 | · | -13 | ·
CCCCCCc1ccc(-c2ncc(N)cn2)cc1 | 0.66 | 50* | 0.044 | 0.67 | 59* | ·
O=C(Nc1ccc2c(c1)oc1ccccc12)N1CCOCC1 | 0.96 | 27 | -0.59 | 0.0075 | 52* | -18
CC(=O)C1C(c2ccc(OC(F)F)cc2)NC(=O)NC1(O)C(F)(F)F (centres undefined) | 0.31 | -2 | -0.43 | -0.068 | -5 | ·
CCCC(=O)Nc1ccc(-c2nc3cc(C)c(C)cc3o2)cc1 | 0.27 | 48 | -2.4* | -0.25 | 33 | ·
Cc1ccc(N=Cc2nc(-c3ccco3)oc2O)cc1 | -0.53 | 47 | -1 | -0.46 | 104* | -18
Cc1c(C(=O)NC(C)C)oc2c1-c1[nH]ncc1CC2 | -0.76 | -17 | -0.33 | 0.47 | 8 | 3
CC(=O)Nc1nc(COc2ccccc2)cs1 | -0.46 | 51* | 0.35 | -0.45 | 38 | ·
Cc1c(NC(=O)c2ccccc2)c(=O)n(-c2ccccc2)n1C | · | · | · | · | · | 78*
O=C(Nc1ccccc1)Nc1ccc(C(=O)N2CCOCC2)cc1 | · | · | · | · | · | -19
COc1cc2nc(-c3ccccc3)nc(N3CCCC3)c2cc1OC | -0.34 | -12 | · | -0.72 | -1 | ·
CCCOc1ccc(C2C(=O)N(C3CCCCC3)CC(=O)N2C2CC2)cc1OC (centres undefined) | -0.46 | -10 | -0.79 | 0.59 | -9 | 27
SMILES | M1 antag | RORA act | D1 allo mod | M1 ag | SF1 activator | mHtt clearance
COc1ccc(N(CC(=O)Nc2cccc(OC)c2)S(=O)(=O)c2c(C)nn(C)c2C)cc1 | -0.19 | -37 | · | 0.62 | 6 | ·
Cc1cc(=O)oc(C)c1C(=O)N[C@@H]1CCCCNC1=O | 0.74 | -16 | 0.32 | -0.85 | -1 | ·
O=c1oc2c(CN3CCCCC3)c(O)ccc2cc1-c1nc2ccccc2[nH]1 | -18* | 16 | -0.4 | 182* | 27 | ·
CCCN(CCC)c1nc2ccccc2nc1C(C#N)C(=O)OC(C)COC (centres undefined) | 0.88 | -27 | · | 1.1 | -4 | ·
Cc1ccnc(Nc2nc3ccccc3o2)n1 | 0.49 | -4 | -4.4* | 0.36 | -9 | ·
CCC(CC)C(=O)Nc1ccccc1NC(C)=O | -0.23 | 4 | 0.43 | 0.087 | 4 | ·
CCc1nc(SCc2cccnc2)[nH]c(=O)c1C | · | -10 | 0.11 | · | -6 | ·
CC(C)c1nc(N2CCN(C(=O)c3ccco3)CC2)c2c3c(sc2n1)CCCC3 | -0.56 | -7 | -0.01 | -0.0036 | -9 | -66
CC(C)(C)Nc1nc2nonc2nc1NC(C)(C)C | · | · | · | · | · | -2
c1ccc(COc2ccc(OCCn3cncn3)cc2)cc1 | -0.52 | 19 | · | -1.3 | 55* | ·
COc1ccc(-c2cc3nc4n(c(=O)c3s2)CCOC4)cc1 | -0.36 | -60 | · | -0.76 | -56 | ·

High-throughput results: PubChem BioAssay, several laboratories
